Data: ChEMBL document CHEMBL5303300, “EUbOPEN Chemogenomics Library - Multiplex” (2023)
“And” between values parts separate entries of the source, which are not always exact repeats. Equal entries are not always repeated.

Tested on: U2OS
Assay: Multiplex assay against U2OS
Format: toxicity, cell-based
Conditions: human, number of replicates 2
Procedure, shortened: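 Four dyes were applied at seeding to live cells: Hoechst33342, BioTracker Green Microtubule Cytoskeleton Dye, MitoTracker Red and Annexin V Alexa Fluor 680. Imaging after compound addition used a CQ1 microscope at 37°C and 5% CO2. CellPathfinder machine-learning gating then sorted cells into Hoechst high-intensity objects or normal cells, normal cells into healthy, pyknosed or fragmented nuclei, and pyknosed cells into mitotic or apoptotic, with tubulin, mitochondrial-mass and membrane-permeability phenotypes given as per cents of healthy-nucleus cells.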

[1] = 12 h, 1 µM, compound concentration 1 uM
[2] = 12 h, 10 µM, compound concentration 10 uM
[3] = 24 h, 1 µM, compound concentration 1 uM
[4] = 24 h, 10 µM, compound concentration 10 uM
[5] = 48 h, 1 µM, compound concentration 1 uM
[6] = 48 h, 10 µM, compound concentration 10 uM

CCNc1ccc(-c2nn(-c3ccccc3C)c3c2C(C)Cc2nc(NC(=O)OC)sc2-3)cn1.O=C(O)C(F)(F)F (stereo not drawn)
Population Apoptotic (%) [1]: 72% and 80%
Population Fragmented Nuclei (%) [1]: 14% and 11%
Population Healthy Nuclei (%) [1]: 71% and 73%
Population Hoechst High Intensity Objects (%) [1]: 0% and 1%
Population Membrane Permeable-Phenotype (%) [1]: 5% and 2%
Population Mitochondria Different-Phenotype (%) [1]: 5% and 4%
Population Mitotic Cells (%) [1]: 27% and 20%
Population Normal (%) [1]: 100% and 98%
Population Pyknosed Nuclei (%) [1]: 14%
Population Tubulin-Different-Phenotype (%) [1]: 55% and 24%
Total Cell Count [1]: 200 and 68
Population Apoptotic (%) [2]: 83% and 88%
Population Fragmented Nuclei (%) [2]: 32% and 18%
Population Healthy Nuclei (%) [2]: 25% and 55%
Population Hoechst High Intensity Objects (%) [2]: 0%
Population Membrane Permeable-Phenotype (%) [2]: 28% and 25%
Population Mitotic Cells (%) [2]: 16% and 11%
Population Normal (%) [2]: 100% and 99%
Population Pyknosed Nuclei (%) [2]: 42% and 25%
Population Tubulin-Different-Phenotype (%) [2]: 57% and 88%
Population Apoptotic (%) [3]: 84% and 75%
Population Fragmented Nuclei (%) [3]: 14% and 6%
Population Healthy Nuclei (%) [3]: 63% and 74%
Population Hoechst High Intensity Objects (%) [3]: 0%
Population Membrane Permeable-Phenotype (%) [3]: 2% and 8%
Population Mitochondria Different-Phenotype (%) [3]: 9% and 2%
Population Mitotic Cells (%) [3]: 15% and 25%
Population Normal (%) [3]: 100%
Population Pyknosed Nuclei (%) [3]: 21% and 19%
Population Tubulin-Different-Phenotype (%) [3]: 58% and 34%
Total Cell Count [3]: 176 and 63
Population Apoptotic (%) [4]: 72% and 89%
Population Healthy Nuclei (%) [4]: 18% and 39%
Population Hoechst High Intensity Objects (%) [4]: 0%
Population Membrane Permeable-Phenotype (%) [4]: 14% and 32%
Population Mitochondria Different-Phenotype (%) [4]: 28% and 63%
Population Mitotic Cells (%) [4]: 27% and 10%
Population Normal (%) [4]: 100% and 99%
Population Pyknosed Nuclei (%) [4]: 29% and 45%
Population Tubulin-Different-Phenotype (%) [4]: 42% and 83%
Population Apoptotic (%) [5]: 72% and 80%
Population Fragmented Nuclei (%) [5]: 9% and 7%
Population Healthy Nuclei (%) [5]: 52% and 57%
Population Hoechst High Intensity Objects (%) [5]: 0% and 1%
Population Membrane Permeable-Phenotype (%) [5]: 6% and 7%
Population Mitochondria Different-Phenotype (%) [5]: 9% and 2%
Population Mitotic Cells (%) [5]: 27% and 20%
Population Normal (%) [5]: 99% and 98%
Population Pyknosed Nuclei (%) [5]: 37% and 35%
Population Tubulin-Different-Phenotype (%) [5]: 69% and 25%
Total Cell Count [5]: 157 and 71
Population Apoptotic (%) [6]: 90% and 93%
Population Healthy Nuclei (%) [6]: 10% and 28%
Population Hoechst High Intensity Objects (%) [6]: 0%
Population Membrane Permeable-Phenotype (%) [6]: 66% and 43%
Population Mitotic Cells (%) [6]: 10% and 6%
Population Normal (%) [6]: 100% and 99%
Population Pyknosed Nuclei (%) [6]: 33% and 61%
Population Tubulin-Different-Phenotype (%) [6]: 100% and 84%

N=C(N)NCCC[C@H](NC(=O)COCC(c1ccccc1)c1ccccc1)C(=O)O.O=C(O)C(F)(F)F
Population Apoptotic (%) [1]: 100% and 45%
Population Healthy Nuclei (%) [1]: 40% and 87%
Population Hoechst High Intensity Objects (%) [1]: 0%
Population Membrane Permeable-Phenotype (%) [1]: 0% and 1%
Population Mitochondria Different-Phenotype (%) [1]: 0%
Population Normal (%) [1]: 100% and 99%
Population Pyknosed Nuclei (%) [1]: 13% and 9%
Population Tubulin-Different-Phenotype (%) [1]: 41% and 86%
Population Apoptotic (%) [2]: 50% and 58%
Population Fragmented Nuclei (%) [2]: 3%
Population Healthy Nuclei (%) [2]: 70% and 88%
Population Hoechst High Intensity Objects (%) [2]: 0%
Population Membrane Permeable-Phenotype (%) [2]: 4% and 1%
Population Mitochondria Different-Phenotype (%) [2]: 4% and 0%
Population Mitotic Cells (%) [2]: 50% and 41%
Population Normal (%) [2]: 100%
Population Tubulin-Different-Phenotype (%) [2]: 71% and 83%
Population Apoptotic (%) [3]: 40% and 51%
Population Healthy Nuclei (%) [3]: 55% and 88%
Population Hoechst High Intensity Objects (%) [3]: 0%
Population Membrane Permeable-Phenotype (%) [3]: 13% and 0%
Population Mitochondria Different-Phenotype (%) [3]: 0%
Population Mitotic Cells (%) [3]: 60% and 48%
Population Normal (%) [3]: 100%
Population Pyknosed Nuclei (%) [3]: 18% and 9%
Population Tubulin-Different-Phenotype (%) [3]: 73% and 87%
Population Apoptotic (%) [4]: 71% and 50%
Population Fragmented Nuclei (%) [4]: 7% and 2%
Population Healthy Nuclei (%) [4]: 73% and 88%
Population Hoechst High Intensity Objects (%) [4]: 0%
Population Membrane Permeable-Phenotype (%) [4]: 3% and 0%
Population Mitochondria Different-Phenotype (%) [4]: 3% and 0%
Population Mitotic Cells (%) [4]: 28% and 50%
Population Normal (%) [4]: 100%
Population Pyknosed Nuclei (%) [4]: 18% and 8%
Population Tubulin-Different-Phenotype (%) [4]: 67% and 85%
Population Apoptotic (%) [5]: 50% and 43%
Population Healthy Nuclei (%) [5]: 63% and 89%
Population Hoechst High Intensity Objects (%) [5]: 0%
Population Membrane Permeable-Phenotype (%) [5]: 11% and 0%
Population Mitochondria Different-Phenotype (%) [5]: 7% and 0%
Population Mitotic Cells (%) [5]: 50% and 56%
Population Normal (%) [5]: 100%
Population Pyknosed Nuclei (%) [5]: 14% and 6%
Population Tubulin-Different-Phenotype (%) [5]: 73% and 85%
Population Apoptotic (%) [6]: 35% and 55%
Population Fragmented Nuclei (%) [6]: 7% and 2%
Population Healthy Nuclei (%) [6]: 70% and 93%
Population Hoechst High Intensity Objects (%) [6]: 0%
Population Membrane Permeable-Phenotype (%) [6]: 2% and 1%
Population Mitochondria Different-Phenotype (%) [6]: 2% and 0%
Population Mitotic Cells (%) [6]: 64% and 44%
Population Normal (%) [6]: 100% and 99%
Population Tubulin-Different-Phenotype (%) [6]: 63% and 95%
